The results in this text go back to ChEMBL document CHEMBL3600302, “A Ligand-Based Drug Design. Discovery of 4-Trifluoromethyl-7,8-pyranocoumarin as a Selective Inhibitor of Human Cytochrome P450 1A2” (J Med Chem, 2015).

The term Ki denotes the dissociation constant of the complex between target and ligand, obtained from inhibition or displacement.

For data set [1], the target named is T1, Aryl hydrocarbon receptor (Homo sapiens, UniProt P35869).
T1 sequence (P35869 whole entry): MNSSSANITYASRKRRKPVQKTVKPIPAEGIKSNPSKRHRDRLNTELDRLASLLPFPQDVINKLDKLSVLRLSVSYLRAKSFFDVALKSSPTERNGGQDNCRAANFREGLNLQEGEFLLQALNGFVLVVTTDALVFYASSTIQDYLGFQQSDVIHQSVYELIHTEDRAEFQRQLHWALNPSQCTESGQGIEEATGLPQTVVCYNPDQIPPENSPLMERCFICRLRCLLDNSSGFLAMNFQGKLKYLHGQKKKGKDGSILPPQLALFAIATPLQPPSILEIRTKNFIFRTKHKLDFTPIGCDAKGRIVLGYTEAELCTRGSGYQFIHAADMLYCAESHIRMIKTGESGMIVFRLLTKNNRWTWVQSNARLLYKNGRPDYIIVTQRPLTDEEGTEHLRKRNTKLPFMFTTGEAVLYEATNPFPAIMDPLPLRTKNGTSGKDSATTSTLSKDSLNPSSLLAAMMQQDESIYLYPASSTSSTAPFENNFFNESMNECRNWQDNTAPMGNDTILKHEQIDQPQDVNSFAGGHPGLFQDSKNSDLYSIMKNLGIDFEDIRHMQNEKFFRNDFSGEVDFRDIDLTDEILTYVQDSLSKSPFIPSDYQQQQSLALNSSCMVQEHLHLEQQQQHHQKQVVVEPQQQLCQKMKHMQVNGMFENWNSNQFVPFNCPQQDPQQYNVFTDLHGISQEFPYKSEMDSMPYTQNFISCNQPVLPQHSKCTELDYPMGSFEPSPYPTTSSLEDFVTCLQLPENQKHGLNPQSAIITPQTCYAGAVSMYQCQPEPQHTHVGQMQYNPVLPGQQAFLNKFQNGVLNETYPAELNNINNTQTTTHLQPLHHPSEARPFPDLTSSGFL
As to the kind of experiment: Activation of human AhR expressed in Saccharomyces cerevisiae MYA-3637 assessed as upregulation of […] at >10^-7 M by LacZ reporter assay. The format is ADME. Put shortly:
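Yeast MYA-3637 carrying integrated human AhR (GAL promoter) and a lacZ reporter, grown on synthetic minimal medium without tryptophan, with galactose as carbon source. Compounds in DMSO were added to overnight culture in quadruplicate. Next day A600 was read, then lysis buffer (0.2% sarcosyl, 1 mM DTT, 0.4 mg/mL ONPG) was added. A405/A600 ratio was taken. βNF 10^-8 M served as positive control. At least three repeats.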
(In general: Reporter assays use an easily measured gene product as a stand-in for the process of interest.)

Data set [2] addresses T2, Cytochrome P450 1A1 (Homo sapiens, UniProt P04798).
T2 sequence (P04798 whole entry): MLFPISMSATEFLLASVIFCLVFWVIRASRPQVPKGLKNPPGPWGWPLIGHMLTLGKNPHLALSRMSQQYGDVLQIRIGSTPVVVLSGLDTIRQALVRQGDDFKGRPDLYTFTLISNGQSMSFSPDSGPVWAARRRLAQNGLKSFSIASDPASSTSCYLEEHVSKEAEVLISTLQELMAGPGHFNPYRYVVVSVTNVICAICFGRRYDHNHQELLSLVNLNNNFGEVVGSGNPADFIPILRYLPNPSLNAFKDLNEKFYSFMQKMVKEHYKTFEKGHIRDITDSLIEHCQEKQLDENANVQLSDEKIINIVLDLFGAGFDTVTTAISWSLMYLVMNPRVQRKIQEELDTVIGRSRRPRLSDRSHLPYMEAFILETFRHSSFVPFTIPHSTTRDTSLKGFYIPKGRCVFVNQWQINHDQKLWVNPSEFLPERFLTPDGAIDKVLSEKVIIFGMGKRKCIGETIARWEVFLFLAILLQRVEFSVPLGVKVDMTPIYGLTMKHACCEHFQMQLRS
As to the kind of experiment: Inhibition of human microsomal CYP1A1-dependent ethoxyresorufin-O-deethylase activity at 10 nM preincubated for 5 mins followed by NADPH regenerating solution and substrate addition measured over 6 mins by spectrofluorimetric analysis. The conditions noted are these: 0.1 h, 0.01 µM. In a few lines:
(§1)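 Microsomal P450 in 0.1 M potassium phosphate pH 7.6 with MgCl2 and 10 nM inhibitor in DMSO, 2 mL final. Preincubated 5 min at 37 °C either with NADPH-regenerating solution, or without it, with NADPH then added at start. Reaction started with ethoxyresorufin (final 5 µM). Resorufin formation followed 6 min at 37 °C.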

Data set [3] deals with T2, Cytochrome P450 1A1. As to the kind of experiment: Inhibition of human microsomal CYP1A1-dependent ethoxyresorufin-O-deethylase activity by spectrofluorimetric analysis in presence of NADPH regenerating solution. Put shortly:
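Microsomal P450 (final 5 nM) in 0.1 M potassium phosphate pH 7.6 with MgCl2 at 37 °C. Substrate final 5 µM: ethoxyresorufin for 1A1/1B1, methoxyresorufin for 1A2. […] Ki was taken as the x-intercept of Dixon plots (1/v0 vs [I]). Mean ± SD of three independent experiments. Selectivity ratios are ratios of these Ki.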

For data set [4], the target named is T3, Cytochrome P450 1B1 (Homo sapiens, UniProt Q16678).
T3 sequence (Q16678 whole entry): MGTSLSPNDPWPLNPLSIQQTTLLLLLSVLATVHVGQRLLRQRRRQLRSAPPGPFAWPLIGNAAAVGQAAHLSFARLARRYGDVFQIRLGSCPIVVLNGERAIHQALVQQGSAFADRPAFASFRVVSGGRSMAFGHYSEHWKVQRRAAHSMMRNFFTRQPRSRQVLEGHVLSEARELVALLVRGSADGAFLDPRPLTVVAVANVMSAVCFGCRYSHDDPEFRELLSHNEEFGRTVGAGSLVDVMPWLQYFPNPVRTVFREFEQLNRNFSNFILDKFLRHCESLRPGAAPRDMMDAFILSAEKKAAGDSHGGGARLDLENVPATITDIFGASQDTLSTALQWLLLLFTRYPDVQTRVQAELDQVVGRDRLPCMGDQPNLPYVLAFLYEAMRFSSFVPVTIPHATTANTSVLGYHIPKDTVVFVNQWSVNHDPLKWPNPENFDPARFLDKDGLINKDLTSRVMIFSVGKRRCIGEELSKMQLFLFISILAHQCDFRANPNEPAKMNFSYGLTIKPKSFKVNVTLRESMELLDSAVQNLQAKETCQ
Nature of the data set: Inhibition of human microsomal CYP1B1-dependent ethoxyresorufin-O-deethylase activity at 10 nM preincubated for 5 mins followed by NADPH regenerating solution and substrate addition measured over 6 mins by spectrofluorimetric analysis. The conditions noted are these: 0.1 h, 0.01 µM. Put shortly: as §1

The target of data set [5] is T3, Cytochrome P450 1B1. As to the kind of experiment: Inhibition of human microsomal CYP1B1-dependent ethoxyresorufin-O-deethylase activity at 10 nM measured over 6 mins by spectrofluorimetric analysis in absence of NADPH regenerating solution. The conditions noted are these: 0.1 h, 0.01 µM. Put shortly:
as §1

Regarding `Cc1cc2c(ccc3c(=O)cc(-c4ccccc4)oc32)o1`, in data set [1], the result was Active. In addition, the “inhibition (INH)” value against Cytochrome P450 1A1 [2], against Cytochrome P450 1B1 [4] and against Cytochrome P450 1B1 [5] was “Not Active” in each case. The Ki on Cytochrome P450 1A1 [3] is 430 nM.
